Bioassay records deposited in PubChem BioAssay by several laboratories.
CHT PAM = allosteric activators of human choline transporter CHT | Q9GZV3 | CHT-expressing cells, membrane potential dye, choline EC20; active compounds read high; LV-AA mutant CHT in HEK293 cells | B-score at 10 µM | 310,000 tested, 0.49% active | AID 488977;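 active means initial fluorescence not abnormally high and integrated response B-score, plate-corrected, over 3 SD above library mean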
GalR3 antagonist = blocks the human galanin receptor 3; HEK293 GalR3-CNG cAMP membrane potential fluorescence; galR3 body fused to GalR1 C-terminus; 360,000 tested, 0.44% active; O60755; inhibition, % at 3 µM; AID 651719;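 active means inhibition above the screen-wide average plus 3 SD, cut at about 13% in these data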;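 further: forskolin and galanin both at EC90 stimulate the cells; cAMP rise reported by CNG channel membrane potential dye signal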
Target sequence (O60755 1-299 limits assumed): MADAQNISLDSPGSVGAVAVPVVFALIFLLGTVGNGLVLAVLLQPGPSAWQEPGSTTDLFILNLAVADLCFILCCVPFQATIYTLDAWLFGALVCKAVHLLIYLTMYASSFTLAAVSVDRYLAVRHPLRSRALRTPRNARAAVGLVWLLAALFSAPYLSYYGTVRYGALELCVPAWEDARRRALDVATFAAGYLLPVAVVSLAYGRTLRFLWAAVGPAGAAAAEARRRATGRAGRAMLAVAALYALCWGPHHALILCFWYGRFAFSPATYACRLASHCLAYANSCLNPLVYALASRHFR
NR2E3 ag-1 = activates human photoreceptor nuclear receptor NR2E3; Q9Y5X4; GST-NR2E3/biotin-RetCOR TR-FRET, 1536-well; inhibition of corepressor binding, % at 4.78 µM; 320,000 tested, 0.12% active; AID 2300;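 active means percent inhibition above the cutoff of mean plus 3 SD of all tested compounds, set per screening campaign, cut at about 20% in these data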
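System: GST-NR2E3 and biotin-RetCOR proteins; probe or stimulus: 7 nM biotin-RetCOR; doses: compound at 4.8 µM, single dose; schedule: Compound–protein incubation for 5 h at 4 °C; detection: time-resolved FRET; read-out: percent inhibition; controls: biotin wells as high control, 0.6% DMSO wells as low control; format: 1536-well plates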
CHT inh = inhibits the human high affinity choline transporter | AID 488975 | 310,000 tested, 0.86% active | Q9GZV3 | CHT-expressing cells, membrane potential dye, choline response; active compounds read low | B-score at 10 µM;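 active means B-score over 3 SD under the library average, and starting fluorescence ratio not unusually high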;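 further: choline stimulus applied at its EC90 after an EC20 pre-addition; B-score computed on integrated fluorescence ratio after choline addition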
NR2E3 ag-2 = human photoreceptor-specific nuclear receptor agonism; inhibition of corepressor binding, % at 3.98 µM; Q9Y5X4; AID 602229; 360,000 tested, 0.35% active; CHO-S Gal4-NCOR/VP16-NR2E3 two-hybrid, luciferase;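 active means inhibition above the mean of all tested compounds plus 3 SD, cut at about 70% in these data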;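 further: higher means lower luciferase signal from less NR2E3 corepressor binding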
COUP-TFII inh = NR2F2 (human) inhibition, primary screen; P24468; inhibition, % at 8.6 µM; HEK293T NGFI-A luciferase reporter, luminescence; 370,000 tested, 0.7% active;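 active means inhibition above a per-plate cutoff, mean inhibition of test wells between control levels plus 3 SD, cut at about 38% in these data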;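 further: cells cotransfected with COUP-TFII expression vector driving the NGFI-A reporter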
Gal4-VP16 ctr = inhibits VP16 reporter, flagging COUP-TFII antagonist hits | HEK293 Gal4-VP16 luciferase reporter, luminescence | inhibition, % at 8.5 µM | 2,500 tested, 25% active | shares compounds with COUP-TFII inh; in the data active means inhibition above about 13%
COUP-TFII conf = confirmation of human COUP-TFII (NR2F2) inhibitors; shares compounds with COUP-TFII inh; HEK293 NGFI-A luciferase reporter, luminescence; inhibition, % at 8.5 µM; 2,500 tested, 45% active;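 active means mean inhibition over three repeats above a set limit taken from the earlier primary screen, cut at about 38% in these data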
Numbers stand for hits. Compounds with a hit are over-represented: about 2.3% of the library has one in this group of screens.

What do the screens show for `COc1ccc(S(=O)(=O)NCc2cccnc2)cc1Br`?
CHT PAM: inactive; GalR3 antagonist: inactive; NR2E3 ag-1: inactive; CHT inh: inactive; NR2E3 ag-2: inactive; COUP-TFII inh: 48; Gal4-VP16 ctr: inactive; COUP-TFII conf: 39

How did COc1cccc(/C=C2\SC(=S)N(CCCC(=O)N3CCCCC3CCO)C2=O)c1 (stereo not given) do in these assays?
CHT PAM: inactive; GalR3 antagonist: inactive; NR2E3 ag-1: inactive; CHT inh: inactive; NR2E3 ag-2: inactive; COUP-TFII inh: 39; Gal4-VP16 ctr: 31; COUP-TFII conf: inactive

What do the screens show for `CCOc1ccc2c(ccc(/C=C/c3cc(C)c4cccnc4c3O)[n+]2C)c1`?
NR2E3 ag-2: inactive

Results for COC(=O)C1=C(C(=O)OC)[C@@]2([C@@H](Cc3ccc(C)cc3)Nc3ccccc3)C=C[C@@H]1O2 ?
COUP-TFII inh: 81.5; Gal4-VP16 ctr: 30.6; COUP-TFII conf: inactive

What do the screens show for `O=C(O)CSCC(=O)N1CCN(c2ncnc3scc(-c4ccccc4)c23)CC1`?
CHT PAM: inactive; GalR3 antagonist: inactive; NR2E3 ag-1: inactive; CHT inh: inactive; NR2E3 ag-2: inactive; COUP-TFII inh: inactive

Results for c1ccc2[nH]c(CNc3nc(N4CCOCC4)nc4c3ncn4-c3ccsc3)nc2c1 ?
COUP-TFII inh: 52.3; Gal4-VP16 ctr: 20.4; COUP-TFII conf: 45.9

Results for COc1ccc(Cl)cc1Nc1nc(-c2sc(NC(=O)C(C)(C)C)nc2C)cs1 ?
CHT PAM: inactive; GalR3 antagonist: inactive; NR2E3 ag-1: inactive; CHT inh: inactive; NR2E3 ag-2: inactive; COUP-TFII inh: 41; Gal4-VP16 ctr: inactive; COUP-TFII conf: 42

Results for Cc1cccc(NC(=O)CN2CCN(C(=O)CNC(=O)c3ccc(-c4ccccc4)cc3)CC2)c1C ?
GalR3 antagonist: inactive; NR2E3 ag-2: inactive; COUP-TFII inh: 55.1; Gal4-VP16 ctr: inactive; COUP-TFII conf: inactive

What do the screens show for `O=C(Nc1ccc(C(F)(F)F)cc1)OC1CCC12CCCCC2` (stereo not given)?
COUP-TFII inh: inactive

Results for CCOc1ccc(-c2cc(C(=O)OC)c3n(c2=O)CCC3)cc1 ?
COUP-TFII inh: inactive

Results for COC(=O)[C@]12C[C@H](CC(=O)N3CCN(C(=O)c4ccco4)CC3)C(=O)N(Cc3cccc4ccccc34)C1=C[C@H](COCc1ccccc1)O[C@@H]2C ?
COUP-TFII inh: inactive

How did FC(F)(F)c1ccc2nc(CNc3nc(N4CCOCC4)nc4c3ncn4-c3ccsc3)[nH]c2c1 do in these assays?
COUP-TFII inh: 68.8; Gal4-VP16 ctr: 23.4; COUP-TFII conf: 42.5

Results for CC(C)(N[C@@H](Cc1c[nH]c2ccccc12)C(=O)NCCCc1ccccc1)C(=O)NCc1ccccc1 ?
COUP-TFII inh: inactive

What do the screens show for `Cc1ccc(CNC(=O)C2CC2c2ccccc2)cc1` (stereo not given)?
CHT PAM: inactive; GalR3 antagonist: inactive; NR2E3 ag-1: inactive; CHT inh: inactive; NR2E3 ag-2: inactive; COUP-TFII inh: inactive

How did Cc1ccc(S(=O)(=O)N2C=C(c3ccccc3)c3ccccc3-c3ccccc32)cc1 do in these assays?
COUP-TFII inh: inactive

What do the screens show for `C#CCN(C[C@@H]1[C@@H](OC(=O)NCC2CCCCC2)[C@@H](OC(=O)NCC2CCCCC2)Cn2c(=O)ccc(=O)n21)S(=O)(=O)c1ccc(C)cc1`?
GalR3 antagonist: inactive; NR2E3 ag-2: inactive; COUP-TFII inh: 53.7; Gal4-VP16 ctr: 45.2; COUP-TFII conf: 57.2
